Results as given in ChEMBL document CHEMBL1148671, “Synthesis and antibacterial activity of C12 des-methyl ketolides” (2006).
Values after ≈ are worked out from the molar mass of the structure shown.

Assays:
Format in all cases: functional
Streptococcus pneumoniae [1] = assay: Antibacterial activity against Streptococcus pneumoniae 297-749 by broth microdilution method
Procedure, shortened: (§1)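 In vitro activity was read as the minimum inhibitory concentration (MIC) by broth microdilution and reported in μg/mL. The S. pneumoniae panel included erythromycin-resistant strains carrying mef or erm genes. Telithromycin and clarithromycin were run as comparators in every assay.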

[2] = system: Staphylococcus epidermidis; assay: Antibacterial activity against Staphylococcus epidermidis 14990 by broth microdilution method; procedure, shortened: as §1
Enterococcus faecalis [3] = assay: Antibacterial activity against Enterococcus faecalis bc11148-2 by broth microdilution method; procedure, shortened: as §1
Streptococcus pyogenes = assay: Antibacterial activity against Streptococcus pyogenes 8668 by broth microdilution method; procedure, shortened: as §1
Streptococcus pneumoniae [4] = assay: Antibacterial activity against erythromycin-resistant Streptococcus pneumoniae mef 5654 by broth microdilution method
Enterococcus faecalis [5] = assay: Antibacterial activity against Enterococcus faecalis 29212 by broth microdilution method; procedure, shortened: as §1
Staphylococcus aureus [6] = assay: Antibacterial activity against Staphylococcus aureus 33591 by broth microdilution method; procedure, shortened: as §1
[7] = system: Staphylococcus epidermidis; assay: Antibacterial activity against Staphylococcus epidermidis f50654 by broth microdilution method; procedure, shortened: as §1
Streptococcus pneumoniae [8] = assay: Antibacterial activity against erythromycin-resistant Streptococcus pneumoniae erm 6849 by broth microdilution method
Staphylococcus aureus [9] = assay: Antibacterial activity against Staphylococcus aureus 29213 by broth microdilution method; details: ATCC29213; procedure, shortened: as §1
Streptococcus pneumoniae [10] = assay: Antibacterial activity against erythromycin-resistant Streptococcus pneumoniae mef S 3427 by broth microdilution method
Streptococcus pneumoniae [11] = assay: Antibacterial activity against Streptococcus pneumoniae 49619 by broth microdilution method; procedure, shortened: as §1
Streptococcus pneumoniae [12] = assay: Antibacterial activity against Streptococcus pneumoniae 280-962 by broth microdilution method; procedure, shortened: as §1
Haemophilus influenzae [13] = assay: Antibacterial activity against Haemophilus influenzae 49247 by broth microdilution method; procedure, shortened: as §1
Haemophilus influenzae [14] = assay: Antibacterial activity against Haemophilus influenzae 2762 by broth microdilution method; procedure, shortened: as §1

| Compound | MIC (Streptococcus pneumoniae [1]) | MIC [2] | MIC (Enterococcus faecalis [3]) | MIC (Streptococcus pyogenes) | MIC (Streptococcus pneumoniae [4]) | MIC (Enterococcus faecalis [5]) | MIC (Staphylococcus aureus [6]) | MIC [7] | MIC (Streptococcus pneumoniae [8]) | MIC (Staphylococcus aureus [9]) | MIC (Streptococcus pneumoniae [10]) | MIC (Streptococcus pneumoniae [11]) | MIC (Streptococcus pneumoniae [12]) | MIC (Haemophilus influenzae [13]) | MIC (Haemophilus influenzae [14]) |
| --- | --- | --- | --- | --- | --- | --- | --- | --- | --- | --- | --- | --- | --- | --- | --- |
| CC[C@H]1OC(=O)[C@H](C)C(=O)[C@H](C)[C@@H](O[C@@H]2O[C@H](C)C[C@H](N(C)C)[C@H]2O)[C@](C)(OC)C[C@@H](C)C(=O)[C@H](C)[C@@H]2[C@@H]1OC(=O)N2CCCCc1cnc(-c2cccnc2)s1 | ≤ 0.05 µg/mL | 0.2 µg/mL (≈ 0.245 µM) | 3.13 µg/mL (≈ 3.84 µM) | ≤ 0.05 µg/mL | 0.78 µg/mL (≈ 0.957 µM) | ≤ 0.05 µg/mL | > 50 µg/mL | 0.1 µg/mL (≈ 0.123 µM) | 25 µg/mL (≈ 30.7 µM) | 0.2 µg/mL (≈ 0.245 µM) | 0.1 µg/mL (≈ 0.123 µM) | ≤ 0.05 µg/mL | ≤ 0.05 µg/mL | 6.25 µg/mL (≈ 7.67 µM) | 1.56 µg/mL (≈ 1.91 µM) |
| CC[C@H]1OC(=O)[C@H](C)C(=O)[C@H](C)[C@@H](O[C@@H]2O[C@H](C)C[C@H](N(C)C)[C@H]2O)[C@](C)(OC)C[C@@H](C)C(=O)[C@H](C)[C@@H]2[C@@H]1OC(=O)N2CCCCc1ccc2ccccc2n1 | ≤ 0.05 µg/mL | 0.2 µg/mL (≈ 0.256 µM) | 3.13 µg/mL (≈ 4 µM) | ≤ 0.05 µg/mL | 0.2 µg/mL (≈ 0.256 µM) | ≤ 0.05 µg/mL | > 50 µg/mL | 0.2 µg/mL (≈ 0.256 µM) | 25 µg/mL (≈ 32 µM) | 0.4 µg/mL (≈ 0.512 µM) | – | ≤ 0.05 µg/mL | ≤ 0.05 µg/mL | 3.13 µg/mL (≈ 4 µM) | – |
| CC[C@H]1OC(=O)[C@H](C)C(=O)[C@H](C)[C@@H](O[C@@H]2O[C@H](C)C[C@H](N(C)C)[C@H]2O)[C@](C)(OC)C[C@@H](C)C(=O)[C@H](C)[C@@H]2[C@@H]1OC(=O)N2CCCCn1ccc2c(N)cccc21 | ≤ 0.05 µg/mL | 0.4 µg/mL (≈ 0.51 µM) | 6.25 µg/mL (≈ 7.96 µM) | ≤ 0.05 µg/mL | 0.78 µg/mL (≈ 0.994 µM) | ≤ 0.05 µg/mL | > 50 µg/mL | 0.78 µg/mL (≈ 0.994 µM) | 25 µg/mL (≈ 31.8 µM) | 0.2 µg/mL (≈ 0.255 µM) | – | 0.1 µg/mL (≈ 0.127 µM) | ≤ 0.05 µg/mL | 3.13 µg/mL (≈ 3.99 µM) | 1.56 µg/mL (≈ 1.99 µM) |
| CC[C@H]1OC(=O)[C@H](C)C(=O)[C@H](C)[C@@H](O[C@@H]2O[C@H](C)C[C@H](N(C)C)[C@H]2O)[C@](C)(OC)C[C@@H](C)C(=O)[C@H](C)[C@@H]2[C@@H]1OC(=O)N2CCCCn1cnc(-c2ccccc2)c1 | ≤ 0.05 µg/mL | 0.1 µg/mL (≈ 0.125 µM) | > 50 µg/mL | ≤ 0.05 µg/mL | 0.2 µg/mL (≈ 0.251 µM) | 0.1 µg/mL (≈ 0.125 µM) | > 50 µg/mL | 0.2 µg/mL (≈ 0.251 µM) | 0.78 µg/mL (≈ 0.979 µM) | 0.2 µg/mL (≈ 0.251 µM) | – | ≤ 0.05 µg/mL | ≤ 0.05 µg/mL | 3.13 µg/mL (≈ 3.93 µM) | – |
| CC[C@H]1OC(=O)[C@H](C)C(=O)[C@H](C)[C@@H](O[C@@H]2O[C@H](C)C[C@H](N(C)C)[C@H]2O)[C@](C)(OC)C[C@@H](C)C(=O)[C@H](C)[C@@H]2[C@@H]1OC(=O)N2CCCCn1ccc2ccccc21 | ≤ 0.05 µg/mL | 0.2 µg/mL (≈ 0.26 µM) | > 50 µg/mL | ≤ 0.05 µg/mL | 0.2 µg/mL (≈ 0.26 µM) | 0.1 µg/mL (≈ 0.13 µM) | > 50 µg/mL | 0.4 µg/mL (≈ 0.519 µM) | 6.25 µg/mL (≈ 8.12 µM) | 0.4 µg/mL (≈ 0.519 µM) | – | ≤ 0.05 µg/mL | ≤ 0.05 µg/mL | 6.25 µg/mL (≈ 8.12 µM) | – |
| CC[C@H]1OC(=O)[C@H](C)C(=O)[C@H](C)[C@@H](O[C@@H]2O[C@H](C)C[C@H](N(C)C)[C@H]2O)[C@](C)(OC)C[C@@H](C)C(=O)[C@H](C)[C@@H]2[C@@H]1OC(=O)N2CCCCc1ncc(-c2cccc(N)c2)s1 | ≤ 0.05 µg/mL | 0.4 µg/mL (≈ 0.482 µM) | 3.13 µg/mL (≈ 3.78 µM) | ≤ 0.05 µg/mL | 0.78 µg/mL (≈ 0.941 µM) | 0.2 µg/mL (≈ 0.241 µM) | > 50 µg/mL | 0.2 µg/mL (≈ 0.241 µM) | 50 µg/mL (≈ 60.3 µM) | 0.4 µg/mL (≈ 0.482 µM) | – | ≤ 0.05 µg/mL | ≤ 0.05 µg/mL | 6.25 µg/mL (≈ 7.54 µM) | 1.56 µg/mL (≈ 1.88 µM) |
| CC[C@H]1OC(=O)[C@H](C)C(=O)[C@H](C)[C@@H](O[C@@H]2O[C@H](C)C[C@H](N(C)C)[C@H]2O)[C@](C)(OC)C[C@@H](C)C(=O)[C@H](C)[C@@H]2[C@@H]1OC(=O)N2CCCCn1cnc2ncccc21 | ≤ 0.05 µg/mL | 0.4 µg/mL (≈ 0.518 µM) | > 50 µg/mL | ≤ 0.05 µg/mL | 3.13 µg/mL (≈ 4.05 µM) | 0.1 µg/mL (≈ 0.13 µM) | > 50 µg/mL | 0.4 µg/mL (≈ 0.518 µM) | 0.78 µg/mL (≈ 1.01 µM) | 0.4 µg/mL (≈ 0.518 µM) | 0.4 µg/mL (≈ 0.518 µM) | ≤ 0.05 µg/mL | ≤ 0.05 µg/mL | 3.13 µg/mL (≈ 4.05 µM) | – |
| CC[C@H]1OC(=O)[C@H](C)C(=O)[C@H](C)[C@@H](O[C@@H]2O[C@H](C)C[C@H](N(C)C)[C@H]2O)[C@](C)(OC)C[C@@H](C)C(=O)[C@H](C)[C@@H]2[C@@H]1OC(=O)N2CCCCn1ccc2ncccc21 | ≤ 0.05 µg/mL | 0.4 µg/mL (≈ 0.519 µM) | 6.25 µg/mL (≈ 8.11 µM) | ≤ 0.05 µg/mL | 0.2 µg/mL (≈ 0.259 µM) | 0.1 µg/mL (≈ 0.13 µM) | > 50 µg/mL | 0.4 µg/mL (≈ 0.519 µM) | 0.2 µg/mL (≈ 0.259 µM) | 0.2 µg/mL (≈ 0.259 µM) | – | ≤ 0.05 µg/mL | ≤ 0.05 µg/mL | 1.56 µg/mL (≈ 2.02 µM) | 0.78 µg/mL (≈ 1.01 µM) |
| CC[C@H]1OC(=O)[C@H](C)C(=O)[C@H](C)[C@@H](O[C@@H]2O[C@H](C)C[C@H](N(C)C)[C@H]2O)[C@](C)(OC)C[C@@H](C)C(=O)[C@H](C)[C@@H]2[C@@H]1OC(=O)N2CCCCn1cnc2cccnc21 | ≤ 0.05 µg/mL | 0.2 µg/mL (≈ 0.259 µM) | 50 µg/mL (≈ 64.8 µM) | ≤ 0.05 µg/mL | 0.78 µg/mL (≈ 1.01 µM) | ≤ 0.05 µg/mL | > 50 µg/mL | 0.4 µg/mL (≈ 0.518 µM) | 0.78 µg/mL (≈ 1.01 µM) | 0.2 µg/mL (≈ 0.259 µM) | – | ≤ 0.05 µg/mL | ≤ 0.05 µg/mL | 3.13 µg/mL (≈ 4.05 µM) | – |
| CC[C@H]1OC(=O)[C@H](C)C(=O)[C@H](C)[C@@H](O[C@@H]2O[C@H](C)C[C@H](N(C)C)[C@H]2O)[C@](C)(OC)C[C@@H](C)C(=O)[C@H](C)[C@@H]2[C@@H]1OC(=O)N2CCCCc1ccnc2ccccc12 | ≤ 0.05 µg/mL | 0.1 µg/mL (≈ 0.128 µM) | > 50 µg/mL | ≤ 0.05 µg/mL | 0.1 µg/mL (≈ 0.128 µM) | ≤ 0.05 µg/mL | > 50 µg/mL | 0.1 µg/mL (≈ 0.128 µM) | 6.25 µg/mL (≈ 7.99 µM) | 0.1 µg/mL (≈ 0.128 µM) | – | ≤ 0.05 µg/mL | ≤ 0.05 µg/mL | 1.56 µg/mL (≈ 1.99 µM) | – |
| CC[C@H]1OC(=O)[C@H](C)C(=O)[C@H](C)[C@@H](O[C@@H]2O[C@H](C)C[C@H](N(C)C)[C@H]2O)[C@](C)(OC)C[C@@H](C)C(=O)[C@H](C)[C@H]2N(CCCCn3cnc(-c4cccnc4)c3)C(=O)O[C@]12C [TELITHROMYCIN] | – | – | – | – | 0.4 µg/mL (≈ 0.493 µM) | – | – | – | – | – | – | – | – | – | – |
| CC[C@H]1OC(=O)[C@H](C)C(=O)[C@H](C)[C@@H](O[C@@H]2O[C@H](C)C[C@H](N(C)C)[C@H]2O)[C@](C)(OC)C[C@@H](C)C(=O)[C@H](C)[C@@H]2[C@@H]1OC(=O)N2CCCCc1ccc(-c2cncnc2)s1 | ≤ 0.05 µg/mL | 0.2 µg/mL (≈ 0.245 µM) | > 50 µg/mL | ≤ 0.05 µg/mL | 0.4 µg/mL (≈ 0.491 µM) | ≤ 0.05 µg/mL | > 50 µg/mL | 0.2 µg/mL (≈ 0.245 µM) | > 50 µg/mL | 0.2 µg/mL (≈ 0.245 µM) | – | ≤ 0.05 µg/mL | ≤ 0.05 µg/mL | 12.5 µg/mL (≈ 15.3 µM) | 3.13 µg/mL (≈ 3.84 µM) |
